Source: PubChem BioAssay (The Scripps Research Institute Molecular Screening Center)
TDP2 inh – TDP2 (human) inhibition, absorbance primary screen; 370,000 compounds, 0.34% hits; O95551; recombinant TDP2, T5PNP hydrolysis, p-nitrophenol absorbance 415 nm; inhibition, % at 12.8 µM;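 active = inhibition above the mean of all tested compounds plus 3 SD, set per campaign, cut at about 25% in these data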
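Read-out basis: percent inhibition. System: recombinant human TDP2. Buffer or medium: Mg2+-containing Tris-HCl buffer, pH 7.5. Repeats: single replicate. Timing: reaction 2 h, 37 °C. Benchmarks: high control without enzyme, low control DMSO plus TDP2. Probe or stimulus: 5 mM T5PNP. Doses: 12.8 µM only. Measured by: epi absorbance of p-nitrophenol freed from T5PNP by hydrolysis.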
Tn6 DDE FP – inhibitors of Tn6 peptide binding to human fibrin DD(E); inhibition, % at 8.3 µM; Fibrin DD(E) TRITC-Tn6 fluorescence polarization displacement; P02675; 370,000 compounds, 0.21% hits; AID 720509;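 active = inhibition above a per-campaign cutoff: mean of compounds within control limits plus 3 SD, cut at about 15% in these data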
MBD2 DNA inh – blocks human MBD2 binding to methylated DNA | inhibition, % at 4.4 µM | 370,000 compounds, 0.31% hits | TR-FRET, MBD2 binding to methylated oligonucleotide; in the data active = inhibition above about 13%
Target sequence (Q9UBB5 whole entry, looked up): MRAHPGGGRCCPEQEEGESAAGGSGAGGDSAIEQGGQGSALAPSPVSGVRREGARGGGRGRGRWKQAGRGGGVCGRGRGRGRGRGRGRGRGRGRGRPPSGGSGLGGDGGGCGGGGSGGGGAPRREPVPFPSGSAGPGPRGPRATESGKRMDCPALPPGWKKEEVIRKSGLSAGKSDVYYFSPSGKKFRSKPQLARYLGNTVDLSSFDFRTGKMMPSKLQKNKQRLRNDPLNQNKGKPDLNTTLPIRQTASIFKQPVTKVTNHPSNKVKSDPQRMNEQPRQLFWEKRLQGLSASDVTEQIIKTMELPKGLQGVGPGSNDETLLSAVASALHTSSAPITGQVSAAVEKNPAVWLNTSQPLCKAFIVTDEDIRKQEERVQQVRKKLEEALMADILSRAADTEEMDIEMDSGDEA
Tn7 DDE FP – disrupts Tn7 cyclic peptide binding to fibrin D-Dimer-E complex | P02675 | FP displacement of FITC-Tn7 peptide from fibrin DD(E); 0% = median of compound wells per plate | inhibition, % at 8.3 µM | 370,000 compounds, 0.13% hits | AID 720508;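 active = inhibition above the mean of compounds falling within the control limits plus 3 SD of them, cut at about 14% in these data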
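Assay system: human fibrin DD(E). Input: DD(E) 2 µM final. Medium: Tris buffer with calcium and detergent, pH 7.8. Compound dosing: single point at 8.3 µM. Timing: 10 min plus 3 h, room temperature. Technique: fluorescence polarization of the labelled Tn7 tracer. Read-out: percent inhibition. Replicates: singlicate testing.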
UHRF1 MBD2 ctr – UHRF1 methyl-DNA binding inhibition; UHRF1 binding to methylated oligo, TR-FRET; inhibition, % at 4.4 µM; 370,000 compounds, 0.75% hits; AID 687016; in the data active = inhibition above about 21%;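 also: UHRF1 SRA domain binding a hemimethylated CpG hairpin DNA probe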
LEDGF integ inh – blocks HIV-1 LEDGF/p75-dependent DNA integration; TR-FRET IN-LEDGF/p75 DNA integration, Eu/Cy5; inhibition, % at 3.7 µM; 370,000 compounds, 0.64% hits; AID 743269;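 active = inhibition above the screen-wide mean plus 3 SD, cut at about 13% in these data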;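 also: signal is the Cy5 over europium emission ratio at 671 and 618 nm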
TDP2 confirm – human TDP2 inhibition, confirmation; shares compounds with TDP2 inh; recombinant human TDP2, absorbance read-out; inhibition, % at 12.8 µM; 1,100 compounds, 22% hits; AID 743263; in the data active = inhibition above about 25%
Numbers stand for hits; – = inactive; · = not tested or not shown. Only some compounds are listed: those with a hit (about 1.9% of all), similar ones and a draw of the others.

SMILES | TDP2 inh | Tn6 DDE FP | MBD2 DNA inh | Tn7 DDE FP | UHRF1 MBD2 ctr | LEDGF integ inh | TDP2 confirm
COC(=O)C1=C(C(=O)OC)C2CCCC1C1N=NN(c3ccccc3)C21 (centres undefined) | – | – | – | – | – | – | ·
NC(=O)c1cc2ccccc2o/c1=N\NC(=O)c1ccncc1 | 32.1 | – | – | – | – | – | –
CC(C)(C)NC(=O)CN(C(=O)c1ccc(CN2CCOCC2)o1)c1ccc2c(c1)OCCO2 | – | – | – | – | – | – | ·
COC(=O)c1cc(OC)c(OC)cc1NC(=S)N1CCCC(CO)C1 (centres undefined) | – | – | – | – | – | – | ·
CCN(CC)c1ccc2cc(-c3nc(-c4cc5ccccc5oc4=O)cs3)c(=O)oc2c1 | 32 | – | – | – | – | – | –
COC(=O)CCC(=O)OC1(C)C(=O)C=C2C=C(C3CC3)N(C(CO)CO)C=C2C1=O (centres undefined) | 29.9 | – | – | – | – | – | –
O=C(NCCCc1ccccc1)OC1CC2CC1[C@H]1CCCCN1[C@H]2Cc1ccccc1 (some centres undefined) | – | – | – | – | – | – | ·
CC(=O)Nc1ccc(S(=O)(=O)/N=C2\C(=O)c3ccccc3C([O-])=C2n2cc[n+](-c3ccccn3)c2)cc1 | 37.0 | – | – | – | 43.5 | – | –
CCCCNc1ccc2c(c1)OC[C@@H](Cc1ccccc1)NS2(=O)=O | – | – | – | – | – | – | ·
O=C1C(=O)N(c2nccs2)C(c2ccccc2F)/C1=C(\O)c1ccc2c(c1)OCCO2 (centres undefined) | 26.4 | – | – | – | 23.4 | – | –
N#CCC1(O)C(=O)Nc2ccccc21 (centres undefined) | – | – | – | – | – | – | ·
O=C(CN1CCCCC1)Nc1c2c(nc3ccccc13)N(c1ccccc1)CC2 | 45 | – | – | – | – | 14 | –
CCS(=O)(=O)NCC(c1cccnc1)N1CCN(c2ccccc2)CC1 (centres undefined) | – | – | – | – | – | – | ·
CCCc1nc2c(=O)n(C)c(=O)nc-2n(C)n1 | 95.2 | – | 22.0 | – | – | – | 87.3
CCN(CCCNS(=O)(=O)c1cc(-c2cc(C)no2)ccc1C)Cc1ccccc1 | 47.5 | – | – | – | – | – | –
CCN(C(=O)COC(=O)c1[nH]c(=O)[nH]c(=O)c1N)c1ccccc1 | 30 | – | – | – | – | – | –
Cc1ccc(NC(=O)CCS(=O)(=O)c2ccccc2)c(C)c1 | – | – | – | – | – | – | ·
Cc1ccc(NC(=O)CCSc2nnc(C)o2)cc1 | 28 | – | – | – | – | – | –
CCc1ccc(S(=O)(=O)Nc2ccc(O)c3ccccc23)cc1 | 53.6 | – | – | – | – | – | –
C=CCn1cccc(C(=O)Nc2ccc(C)c(C)c2)c1=O | – | – | – | – | – | – | ·
CN(CCOc1ccccc1)CC(=O)Nc1cccc(Br)c1 | 32 | – | – | – | – | – | –
CC1CCCCC1NC(=O)COC(=O)c1cc(=O)[nH]c2ccccc12 (centres undefined) | – | – | – | – | – | – | ·
O=C(NCC(=O)N1CCN(C(=O)c2ccco2)CC1)c1ccc(Br)cc1 | 25.2 | – | – | – | – | – | –
CC(C)c1ccc[n+](-c2nc([O-])sc2C=O)c1 | – | – | – | – | – | – | ·
COc1ccc2nc(NC(=O)CSc3ccccc3)sc2c1 | 25.7 | – | – | – | – | – | –
SMILES | TDP2 inh | Tn6 DDE FP | MBD2 DNA inh | Tn7 DDE FP | UHRF1 MBD2 ctr | LEDGF integ inh | TDP2 confirm
COc1ccc(OCC(=O)NS(=O)(=O)c2ccccc2)cc1 | 29.2 | – | – | – | – | – | –
CC1=NN(CCC#N)C(=O)/C1=C/c1ccc(N(C)C)cc1 | 42 | – | – | – | – | – | –
CN(C)CCC(c1ccccc1)c1ccccn1 (centres undefined) | – | – | – | – | – | – | ·
Cc1ccc(OCc2nn3c(C4CCCCC4)nnc3s2)cc1 | – | – | – | – | – | – | ·
COC(=O)N1Cc2ccnnc2CC1c1ccccc1-c1ccc(F)cc1 (centres undefined) | – | – | – | – | – | – | ·
Cc1ccc(-n2nc3c(=O)n(CCCC(=O)NCc4ccc(C)o4)nc(C)c3c2C)cc1 | 24.7 | – | – | – | – | – | –
COCC(C)n1c(C)cc(C(=O)COC(=O)CCc2nc3ccccc3c(=O)[nH]2)c1C (centres undefined) | 31.2 | – | – | – | 26.0 | – | –
CCN(CC(=O)c1c(N)n(C)c(=O)n(C)c1=O)c1cccc2ccccc12 | 37.6 | – | – | – | – | – | –
O=C1C(Cl)=C(NC(=O)c2ccccc2)C(=O)C(Cl)=C1NC(=O)c1ccccc1 | 59.2 | – | – | – | – | – | 33.3
O=C(Cc1ccc(NC(=O)C2CCN(C(=O)C3CCCC3)CC2)cc1)Nc1cccc(C(=O)N2CCCC2)c1 | – | – | – | – | – | – | ·
CCCC1=NN(C(=O)Cc2ccc(OC)cc2)C(O)(C(F)(F)F)C1 (centres undefined) | – | – | – | – | – | – | ·
CC(=O)c1ccccc1C(=O)NCc1cccnc1 | – | – | – | – | – | – | ·
CCN1CCN(C2=C(NS(=O)(=O)c3ccccc3)C(=O)c3ccccc3C2=O)CC1 | 28.0 | – | – | – | – | – | –
O=C(Nc1c(-c2ccccc2)[nH][nH]c1=O)c1cccs1 | 41.9 | – | – | – | – | – | –
COC(=O)c1noc(C)c1-c1ccnn1C(=O)c1ccc(C)cc1 | 25 | – | – | – | – | – | –
N#Cc1ccc(S(=O)(=O)NC(=O)[C@H]2O[C@@H](n3ccc(=O)[nH]c3=O)[C@H](O)[C@@H]2O)cc1 | – | – | – | – | – | – | ·
CCc1ccc(S(=O)(=O)Nc2cc(SCC(=O)O)c(O)c3ccccc23)cc1 | 51.1 | – | – | – | – | – | 34.8
Cc1ccc(-c2nc3c(Cl)cc(C(F)(F)F)cn3c2Cc2ccccc2C(F)(F)F)cc1 | – | – | – | – | – | – | ·
O=c1cc(-c2ccc(Cl)cc2)[nH][nH]1 | 74.3 | – | – | – | – | – | –
O=C(N/N=C/c1cc2c(cc1Cl)OCO2)c1ccncc1 | – | – | – | – | – | – | ·
C=CCN(C(=O)[C@@H](C1CC1)[C@@H](O)c1ccc(Cl)cc1)c1ccccc1 | – | – | – | – | – | – | ·
COC(=O)CCC(=O)OC1(C)C(=O)C=C2C=C(C3CC3)N(CCCCO)C=C2C1=O (centres undefined) | 30.5 | – | – | – | – | – | –
COc1ccc(-c2[nH][nH]c(=O)c2NC(=O)c2ccc(C)cc2)cc1 | 24.6 | – | – | – | – | – | 30.5
CC(=O)Nc1ccc(C2=NN(C)C(=NCc3ccccc3)SC2)cc1 | 29.4 | – | – | – | – | – | –
